Data as given in article PMC6392825 (ChemistryOpen, 2019).
In brackets after ≈: the same amount, converted by molar mass.

Assays:
EA.hy926 [1] = test: Cell growth inhibition, protein content; type: cell-based; settings: Homo sapiens, EA.hy 926, 72 h, read-out: IC50 SRB
How it was run: (§1)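 Cell lines from ATCC, grown in DMEM+glutamax with 1% NEAA, 1% P/S and 10% FBS at 37 °C, 10% CO2. Seeded at 20000 cells/well for 24 h, then exposed to test compound (25 mM DMSO stock) for three days. Fixed with cold TCA for 1 h at 4 °C, stained 30 min with 0.4% SRB in 1% acetic acid, dissolved in 10 mM Tris, A490. Triplicate; IC50 given as mean ± SD combined with MTT data (n ≥ 3).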

HT‐29 [2] = test: Cell growth inhibition, protein content; type: cell-based; settings: Homo sapiens, HT-29, 72 h, read-out: IC50 SRB
How it was run: as §1

HT‐29 [3] = test: Cytotoxicity, mitochondrial activity; type: cell-based; settings: Homo sapiens, HT-29, 72 h, read-out: IC50 MTT
How it was run: (§2)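 Seeded at 20000 cells/well in DMEM and grown 24 h at 37 °C, 10% CO2. Medium was then replaced with serum-free medium holding test compound (25 mM DMSO stock) at various concentrations for 72 h, in triplicate; doxorubicin was the positive control. MTT (5 mg/mL stock in PBS) added for 2 h, formazan dissolved in DMSO, A570. IC50 derived from % surviving cells, reported as mean ± SD combined with SRB data.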

HepG2 [4] = test: Cytotoxicity, mitochondrial activity; type: cell-based; settings: Homo sapiens, HepG2, 72 h, read-out: IC50 MTT
How it was run: as §2

[5] = test system: HepG2, HT‐29, Caco‐2 and EA.hy926; test: Antiproliferative activity, MTT and SRB assays taken together; type: cell-based
Caco‐2 [6] = test: Cytotoxicity, mitochondrial activity; type: cell-based; settings: Homo sapiens, Caco-2, 72 h, read-out: IC50 MTT
How it was run: as §2

[7] = Chemical antioxidant capacity, FRAP assay
HepG2 [8] = test: Intracellular ROS assay; type: cell-based; settings: for change of intracellular ROS in words: HepG2, vs untreated control, 10 and 1 μM; for activity at 1 µM / activity at 10 µM: Homo sapiens, HepG2, read-out: Intracellular ROS, percentage compared to the untreated control cells (ROS/SRB)
How it was run: (§3)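 Cells seeded at 20000/well and grown 24 h at 37 °C, 10% CO2, then treated with test compound at 10 and 1 μM in serum-free medium. NAC and doxorubicin served as controls. After a PBS wash, cells were loaded with 20 μM DCFH-DA for 30 min, washed, and held 1 h in phenol red-free DMEM. Fluorescence read at ex 485/em 535 nm and normalized to SRB in the same well. Reported as % of untreated control, n ≥ 3, two-tailed t-test with unequal variances.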

EA.hy926 [9] = test: Intracellular ROS assay; type: cell-based; settings: for activity at 1 µM / activity at 10 µM: Homo sapiens, EA.hy 926, read-out: Intracellular ROS, percentage compared to the untreated control cells (ROS/SRB); for change of intracellular ROS in words: EA.hy926, vs untreated control, 10 and 1 μM
How it was run: as §3

[10] = Water solubility, shake flask method, 0.1 M phosphate buffer pH 6.8; type: physicochemical; settings: 37 °C, pH 6.8, aqueous buffer, thermodynamic from solid
HT‐29 [11] = test: Intracellular ROS assay; type: cell-based; settings: for activity at 1 µM / activity at 10 µM: Homo sapiens, HT-29, read-out: Intracellular ROS, percentage compared to the untreated control cells (ROS/SRB)
How it was run: as §3

EA.hy926 [12] = test: Cytotoxicity, mitochondrial activity; type: cell-based; settings: Homo sapiens, EA.hy 926, 72 h, read-out: IC50 MTT
How it was run: as §2

Caco‐2 [13] = test: Cell growth inhibition, protein content; type: cell-based; settings: Homo sapiens, Caco-2, 72 h, read-out: IC50 SRB
How it was run: as §1

Caco‐2 [14] = test: Intracellular ROS assay; type: cell-based; settings: for activity at 1 µM / activity at 10 µM: Homo sapiens, Caco-2, read-out: Intracellular ROS, percentage compared to the untreated control cells (ROS/SRB)
How it was run: as §3

HepG2 [15] = test: Cell growth inhibition, protein content; type: cell-based; settings: Homo sapiens, HepG2, 72 h, read-out: IC50 SRB
How it was run: as §1

CHO‐K1 = test: Intracellular ROS assay; type: cell-based, Chinese hamster; settings: CHO‐K1, vs untreated control, 10 and 1 μM
How it was run: as §3

| solubility at 90 min [10] [µM] | solubility at 24 h [10] [µM] | IC50 (Caco‐2 [13]) [µM] | IC50 (HepG2 [15]) [µM] | Compound | IC50 (EA.hy926 [1]) [µM] | IC50 (HT‐29 [2]) [µM] | IC50 (HT‐29 [3]) [µM] | IC50 (HepG2 [4]) [µM] | IC50 (Caco‐2 [6]) [µM] | FRAP (Trolox equivalent per μM) [7] [Trolox equivalent per μM] | FRAP (curcumin equivalent per μM) [7] | change of intracellular ROS in words (HepG2 [8]) | activity at 10 µM (HepG2 [8]) [%] | activity at 1 µM (EA.hy926 [9]) [%] | activity at 10 µM (EA.hy926 [9]) [%] | activity at 1 µM (HT‐29 [11]) [%] | activity at 10 µM (HT‐29 [11]) [%] | IC50 (EA.hy926 [12]) [µM] | activity at 1 µM (Caco‐2 [14]) [%] | activity at 10 µM (Caco‐2 [14]) [%] | other results |
| --- | --- | --- | --- | --- | --- | --- | --- | --- | --- | --- | --- | --- | --- | --- | --- | --- | --- | --- | --- | --- | --- |
| 9 ± 0.6 (≈ 2.91 µg/mL) | 12.8 ± 1.1 (≈ 4.14 µg/mL) | 12 ± 0.7 | 9.8 ± 0.6 | COc1cc(/C=C/C(=O)/C=C(O)/C=C/c2ccncc2)ccc1O [3 c, (1E,4Z,6E)‐5‐Hydroxy‐1‐(4‐hydroxy‐3‐methoxyphenyl)‐7‐(pyridin‐4‐yl)hepta‐1,4,6‐triene‐3‐one] | 3.7 ± 0.2 | 48.8 ± 1.8 | 4.9 ± 0.3 | 3.2 ± 0.8 | 7.1 ± 0.4 | 0.56 | 0.54 curcumin equivalent per μM | significantly increased ROS production | 128 ± 4.4 | 100 ± 6.9 | 95.7 ± 3.5 | 93.4 ± 6.4 | 99.8 ± 11.4 | 6.1 ± 0.1 | 89.8 ± 3.6 | 99.7 ± 1 | antiproliferative activity / cell growth inhibition in words [5]: comparable activity to the commercial doxorubicin drug; antioxidant activity in words, FRAP [7]: comparable to ascorbic acid; activity at 1 µM (HepG2 [8]): 104 ± 13.1% |
| 16.8 ± 1.6 (≈ 5.37 µg/mL) | 12.8 ± 1.4 (≈ 4.09 µg/mL) | 46.5 ± 0.5 | 54.6 ± 0.3 | COc1cc(/C=C/c2cc(/C=C/c3ccncc3)[nH]n2)ccc1O [4 b, 2‐Methoxy‐4‐{(E)‐2‐[5‐((E)‐2‐(pyridin‐4‐yl)vinyl)‐1H‐pyrazol‐3‐yl]vinyl}phenol] | 51.8 ± 0.3 | 47.4 ± 0.2 | 49 ± 0.7 | 56.7 ± 0.5 | 39.3 ± 1.2 | 0.43 | 0.42 curcumin equivalent per μM | significantly increased ROS production | 123 ± 11.4 | 86.9 ± 1.6 | 80.6 ± 6.8 | 111 ± 16.2 | 114 ± 12.3 | 35.7 ± 0.1 | 106 ± 4.6 | 94.3 ± 6.7 | activity at 1 µM (HepG2 [8]): 135 ± 14.1%; change of intracellular ROS in words (EA.hy926 [9]): decreased intracellular ROS; change of intracellular ROS in words (CHO‐K1): significantly increased ROS |
| 6.4 ± 0.2 (≈ 2.36 µg/mL) | 7 ± 0.2 (≈ 2.59 µg/mL) | 60.3 ± 3.5 | 28.3 ± 4.7 | COc1cc(/C=C/c2cc(/C=C/c3cccc4cnccc34)[nH]n2)ccc1O [4 c, 2‐Methoxy‐4‐{(E)‐2‐[5‐((E)‐2‐(isoquinolin‐5‐yl)vinyl)‐1H‐pyrazol‐3‐yl]vinyl}phenol] | > 75 | > 75 | 37.7 ± 1.3 | 6.7 ± 0.4 | 58.7 ± 2 | 0.15 | 0.14 curcumin equivalent per μM | significantly decreased ROS signal | 88 ± 10.6 | 89.9 ± 2.5 | 99.2 ± 5 | 94.4 ± 3.4 | 86.4 ± 8.2 | 38.8 ± 0.4 | 108 ± 18.6 | 102 ± 17.3 | antiproliferative activity / cell growth inhibition in words [5]: comparable activity to the commercial doxorubicin drug; activity at 1 µM (HepG2 [8]): 74.7 ± 2.9% |
| 13.7 ± 0.5 (≈ 4.35 µg/mL) | 11.7 ± 2.3 (≈ 3.71 µg/mL) | 21.1 ± 0.3 | 49.5 ± 2.1 | C(=C\c1c[nH]c2ccccc12)/c1cc(/C=C/c2cccs2)[nH]n1 [4 d, 3‐{(E)‐2‐[5‐((E)‐2‐(thiophen‐2‐yl)vinyl)‐1H‐pyrazol‐3‐yl]vinyl}‐1H‐indole] | 9.5 ± 0.4 | 9.7 ± 0.5 | 4.2 ± 0.4 | 34.9 ± 0.8 | 19.6 ± 4 | 0.33 | 0.32 curcumin equivalent per μM | significantly increased ROS production | 985 ± 78.2 | 483.9 ± 1.4 | 402 ± 23.4 | 463 ± 42.7 | 384 ± 47.5 | 6 ± 0.9 | 458 ± 97.5 | 382 ± 62.6 | change of intracellular ROS in words (EA.hy926 [9]): significantly increased ROS production; change of intracellular ROS in words (HT‐29 [11]; HT‐29, vs untreated control, 10 and 1 μM): higher ROS signal; change of intracellular ROS in words (CHO‐K1): significantly increased ROS; change of intracellular ROS in words (Caco‐2 [14]; Caco‐2, vs untreated control, 10 and 1 μM): significantly increased ROS production |
